# Experimental data reported in ChEMBL document CHEMBL1221214, “Cytosporone B is an agonist for nuclear orphan receptor Nur77” (Nat Chem Biol, 2008).
# Activity calls are given as the source filed them. The rule behind the calls is not given here.
# Columns and labels:
# [1] = biological target: T1, Nuclear receptor subfamily 4immunitygroup A member 1 (Homo sapiens, UniProt P22736); assay: Agonist activity at nuclear orphan receptor Nur77 in human BGC823 cells bearing beta-galactosidase expression vector assessed as transcriptional activation of NurRE reporter gene after 12 hrs by luciferase assay; type: functional, cell-based; conditions: BGC-823
# [2] = biological target: T1, Nuclear receptor subfamily 4immunitygroup A member 1; assay: Agonist activity at nuclear orphan receptor Nur77 in human BGC823 cells bearing beta-galactosidase expression vector assessed as transcriptional activation of thyroid receptor reporter gene after 12 hrs by luciferase assay; type: functional, cell-based; conditions: BGC-823
# [3] = biological target: T1, Nuclear receptor subfamily 4immunitygroup A member 1; assay: Binding affinity to GST-tagged nuclear orphan receptor Nur77 at 25 degC by fluorescence quenching analysis
# Summary of the method: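 GST-Nur77 intrinsic fluorescence (emission maximum 336 nm) monitored while increasing Csn-B amounts were added; inner-filter contribution estimated with GST alone and subtracted to give corrected quenching curves.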
# [4] = biological target: T1, Nuclear receptor subfamily 4immunitygroup A member 1; assay: Binding affinity to nuclear orphan receptor Nur77-ligand binding domain at 5 Um by fluorescence quenching analysis
# [5] = biological target: T1, Nuclear receptor subfamily 4immunitygroup A member 1; assay: Binding affinity to nuclear orphan receptor Nur77 by sedimentation equilibrium assay
# [6] = biological target: T1, Nuclear receptor subfamily 4immunitygroup A member 1; assay: Agonist activity at nuclear orphan receptor Nur77 expressed in human BGC823 cells co-transfected with fused GAL4-Y453A assessed as transactivation after 12 hrs by luciferase reporter gene assay; type: functional, cell-based; conditions: BGC-823
# [7] = biological target: Nuclear receptor subfamily 4 group A member 2 (Homo sapiens) (UniProt P43354); assay: Agonist activity at nuclear orphan receptor Nurr1 expressed in human BGC823 cells co-transfected with fused GAL4-Nurr1(LBD) assessed as transactivation after 12 hrs by transactivation assay; type: functional, cell-based; conditions: BGC-823
# [8] = test system: Mus musculus; assay: Increase in blood glucose level in Nr4a1 deficient mouse C57BL/6 at 50 mg/kg, ip within 30 mins; type: functional; conditions: route intraperitoneal
# Summary of the method: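 C57BL/6 mice (wild-type or Nr4a1-/-, six weeks old) fasted 16 h with water, then given 50 mg kg-1 intraperitoneally. DMSO (50 μl) or injection without vehicle served as controls. Tail-vein blood glucose was read by glucometer at 15, 30, 60, 90, 120, 180 and 300 min. Means ± s.e.m.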
# [9] = biological target: Nuclear receptor subfamily 4 group A member 1 (Mus musculus) (UniProt P12813); assay: Agonist activity at Nur77 in wild-type mouse C57BL/6 assessed as glucose-6-phosphatase mRNA at 50 mg/kg, ip within 30 mins by real-time PCR analysis relative to control; type: functional, organism-based; design: dose 50 mg/kg
# [10] = biological target: Nuclear receptor subfamily 4 group A member 1 (Mus musculus) (UniProt P12813); assay: Agonist activity at Nur77 in wild-type mouse C57BL/6 assessed as fructose-1,6-bisphosphatase mRNA at 50 mg/kg, ip within 30 mins by real-time PCR analysis relative to control; type: functional, organism-based; design: dose 50 mg/kg
# [11] = biological target: Nuclear receptor subfamily 4 group A member 1 (Mus musculus) (UniProt P12813); assay: Agonist activity at Nur77 in wild-type mouse C57BL/6 assessed as phosphofructokinase mRNA at 50 mg/kg, ip within 30 to 300 mins by real-time PCR analysis; type: functional, organism-based; design: dose 50 mg/kg
# [12] = biological target: Nuclear receptor subfamily 4 group A member 1 (Mus musculus) (UniProt P12813); assay: Agonist activity at Nur77 in wild-type mouse C57BL/6 assessed as pyruvate kinase mRNA at 50 mg/kg, ip within 30 mins by real-time PCR analysis; type: functional, organism-based; design: dose 50 mg/kg
# [13] = biological target: Nuclear receptor subfamily 4 group A member 1 (Mus musculus) (UniProt P12813); assay: Agonist activity at Nur77 in wild-type mouse C57BL/6 assessed as pyruvate kinase mRNA at 50 mg/kg, ip after 300 mins by real-time PCR analysis; type: functional, organism-based; design: dose 50 mg/kg
# [14] = organism: Mus musculus; assay: Reduction in blood glucose level in insulin treated mouse C57BL/6 within 30 mins; type: functional
# Summary of the method: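 C57BL/6 mice fasted 5 h with water, then injected intraperitoneally with insulin (0.5 U kg-1), alone or with compound at 50 mg kg-1. Tail-vein blood glucose was read by glucometer at 15–300 min after treatment. Means ± s.e.m.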
# [15] = biological target: Nuclear receptor subfamily 4 group A member 1 (Mus musculus) (UniProt P12813); assay: Agonist activity at Nur77 in insulin treated mouse C57BL/6 assessed as fructose-1,6-bisphosphatase mRNA after 60 mins by real-time PCR relative to control; type: functional
# [16] = test system: BGC-823; assay: Induction of Nur77 mediated apoptosis in human BGC823 cells assessed as cytochrome C release from mitochondria at 5 uM after 24 hrs by Western blotting analysis; type: functional, cell-based
# [17] = test system: SW-620; assay: Antiproliferative activity against human SW620 cells assessed as number of viable cells after 72 hrs by MTT assay; type: functional
# Summary of the method: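 BGC-823 gastric and SW620 colon cancer cells incubated 72 h with various Csn-B concentrations; viable cells counted by MTT assay.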
# [18] = test system: HepG2; assay: Antiproliferative activity against human HepG2 cells assessed as number of viable cells after 72 hrs by MTT assay; type: functional, cell-based
# [19] = test system: L02; assay: Antiproliferative activity against human HL7702 cells assessed as number of viable cells after 72 hrs by MTT assay; type: functional, cell-based
# [20] = test system: Mycobacterium tuberculosis; assay: Antimicrobial activity against Mycobacterium tuberculosis; type: functional, organism-based
# [21] = test system: Staphylococcus aureus; assay: Antimicrobial activity against Staphylococcus aureus; type: functional, organism-based
# [22] = test system: Saccharomyces cerevisiae; assay: Antimicrobial activity against Saccharomyces cerevisiae; type: functional, organism-based
# [23] = biological target: T1, Nuclear receptor subfamily 4immunitygroup A member 1; assay: Agonist activity at nuclear orphan receptor Nur77 expressed in human BGC823 cells co-transfected with pLuc-3500 containing Nr4a1 promoter assessed as transcriptional activity; type: functional, cell-based; conditions: BGC-823
# [24] = biological target: T1, Nuclear receptor subfamily 4immunitygroup A member 1; assay: Induction of Nur77-SRC1 interaction in human 293T cells by GST-pull-down assay; type: cell-based
# Summary of the method: (§1)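 293T cells transfected with Flag-SRC-1, -2 or -3 and treated at 10⁻⁶ M for 3 h. Lysates were incubated with GST-Nur77 or GST alone, and bound SRC was detected by pull-down against input levels.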
# [25] = biological target: T1, Nuclear receptor subfamily 4immunitygroup A member 1; assay: Induction of Nur77-SRC3 interaction in HEK293T cells by GST-pull-down assay; type: cell-based; conditions: HEK-293T; summary of the method: as §1
# [26] = biological target: T1, Nuclear receptor subfamily 4immunitygroup A member 1; assay: Induction of SRC2-enhanced Nur77 transactivational activity in human BGC823 cells after 12 hrs by luciferase/beta-galactosidase reporter assay; type: cell-based; conditions: BGC-823
# Summary of the method: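 BGC-823 cells cotransfected with or without SRC-1, SRC-2 or SRC-3, plus NurRE-luciferase reporter and β-galactosidase, then treated for 12 h at a range of concentrations. Fold induction is each luciferase activity relative to non-SRC transfection at the same concentration.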
# [27] = biological target: Nuclear receptor subfamily 4 group A member 1 (Mus musculus) (UniProt P12813); assay: Agonist activity at Nur77 in Nr4A1 deficient mouse assessed as transcriptional activation of luciferase reporter gene relative to control; type: functional
# [28] = biological target: Nuclear receptor subfamily 4 group A member 1 (Mus musculus) (UniProt P12813); assay: Agonist activity at Nur77 in Nr4a1 deficient mouse transfected withGAL4-Y453A assessed as transcriptional activation of luciferase reporter gene; type: functional
# Summary of the method: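 Nr4a1-/- mice (n = 5/group) given tail-vein GAL4-Nur77 or GAL4-Y453A with GAL4-luciferase reporter and β-galactosidase in in vivo transfection reagent; 5 h later DMSO or Csn-B 50 mg kg-1 ip; liver luciferase measured at 24 h.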
# [29] = test system: BGC-823; assay: Antitumor activity against human BGC823 cells expressing si-Nur77 xenografted in athymic nude mouse BALB/c assessed as apoptotic cells by TUNEL assay; type: functional
# Summary of the method: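 Tumors from the subcutaneous BGC-823 xenograft nude mice (wild-type, si-Nur77 or si-Ctrl cells; Csn-B 13 mg kg-1 ip twice weekly or DMSO for 4 weeks) were sectioned and apoptotic cells detected by TUNEL assay.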
# [30] = test system: BGC-823; assay: Antitumor activity against human BGC823 cells expressing Nur77-WT xenografted in athymic nude mouse BALB/c assessed as increase in apoptotic cells by TUNEL assay
# T1 sequence (P22736 whole entry): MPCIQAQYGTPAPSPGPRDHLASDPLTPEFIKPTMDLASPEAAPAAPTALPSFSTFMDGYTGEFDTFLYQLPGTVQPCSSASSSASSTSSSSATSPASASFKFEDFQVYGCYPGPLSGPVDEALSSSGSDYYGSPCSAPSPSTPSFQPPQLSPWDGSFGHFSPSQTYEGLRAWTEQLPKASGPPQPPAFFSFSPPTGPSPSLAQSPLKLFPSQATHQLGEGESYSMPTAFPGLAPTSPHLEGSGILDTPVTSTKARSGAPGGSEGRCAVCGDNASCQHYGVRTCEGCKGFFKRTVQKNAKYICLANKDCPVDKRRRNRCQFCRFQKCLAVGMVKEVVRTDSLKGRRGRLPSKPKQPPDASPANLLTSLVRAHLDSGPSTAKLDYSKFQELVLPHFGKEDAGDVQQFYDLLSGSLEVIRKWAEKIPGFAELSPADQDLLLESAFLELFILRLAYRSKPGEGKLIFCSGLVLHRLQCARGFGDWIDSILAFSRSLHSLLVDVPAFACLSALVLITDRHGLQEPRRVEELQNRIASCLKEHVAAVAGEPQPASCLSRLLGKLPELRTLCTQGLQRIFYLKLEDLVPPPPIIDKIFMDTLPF
# Sequence of Nuclear receptor subfamily 4 group A member 1 (Mus musculus) (P12813 whole entry, the tested form may be a part): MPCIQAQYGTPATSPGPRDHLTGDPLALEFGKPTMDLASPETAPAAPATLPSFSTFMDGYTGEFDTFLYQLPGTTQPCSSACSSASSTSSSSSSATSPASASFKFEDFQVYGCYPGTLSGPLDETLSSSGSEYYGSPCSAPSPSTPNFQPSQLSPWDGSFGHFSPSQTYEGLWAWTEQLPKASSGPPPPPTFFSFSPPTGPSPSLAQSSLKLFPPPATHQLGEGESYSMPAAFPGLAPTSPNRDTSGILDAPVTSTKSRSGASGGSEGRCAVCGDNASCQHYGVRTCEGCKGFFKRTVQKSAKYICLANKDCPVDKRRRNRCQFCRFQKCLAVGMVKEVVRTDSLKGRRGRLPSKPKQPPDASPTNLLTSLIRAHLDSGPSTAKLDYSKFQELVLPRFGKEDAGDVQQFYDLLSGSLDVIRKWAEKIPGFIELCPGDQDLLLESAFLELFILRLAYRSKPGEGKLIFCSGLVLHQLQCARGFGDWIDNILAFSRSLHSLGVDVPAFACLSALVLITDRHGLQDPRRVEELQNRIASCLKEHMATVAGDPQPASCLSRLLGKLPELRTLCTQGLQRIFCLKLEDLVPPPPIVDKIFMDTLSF
# Sequence of Nuclear receptor subfamily 4 group A member 2 (Homo sapiens) (P43354 whole entry, the tested form may be a part): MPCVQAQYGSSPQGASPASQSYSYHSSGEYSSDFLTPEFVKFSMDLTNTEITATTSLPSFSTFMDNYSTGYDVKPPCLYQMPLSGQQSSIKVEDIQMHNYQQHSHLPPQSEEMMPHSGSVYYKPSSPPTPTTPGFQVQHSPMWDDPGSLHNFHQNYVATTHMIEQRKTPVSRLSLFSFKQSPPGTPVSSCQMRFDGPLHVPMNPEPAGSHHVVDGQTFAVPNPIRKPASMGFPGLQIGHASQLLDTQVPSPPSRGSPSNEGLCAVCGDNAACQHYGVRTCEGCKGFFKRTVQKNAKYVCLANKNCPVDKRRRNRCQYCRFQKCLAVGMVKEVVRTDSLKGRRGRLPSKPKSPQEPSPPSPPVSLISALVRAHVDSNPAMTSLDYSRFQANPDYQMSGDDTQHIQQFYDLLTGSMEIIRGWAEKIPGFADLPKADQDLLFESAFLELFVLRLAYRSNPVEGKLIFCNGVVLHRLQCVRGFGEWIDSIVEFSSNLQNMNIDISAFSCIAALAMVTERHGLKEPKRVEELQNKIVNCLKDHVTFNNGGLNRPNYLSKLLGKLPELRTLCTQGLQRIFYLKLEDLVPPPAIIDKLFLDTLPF
compound,measurement,setting,value
CCCCCCCC(=O)c1c(O)cc(O)cc1CC(=O)OCC [CYTOSPORONE B],Activity,[1],Active
same,Activity,[2],inactive
same,Activity,[3],Active
same,Activity,[4],Active
same,Activity,[5],Active
same,Activity,[6],inactive
same,Activity,[7],inactive
same,Activity,[8],5.8 mM
same,Activity,[9],Active
same,fold change (FC),[10],3
same,Activity,[11],inactive
same,Activity,[12],inactive
same,Activity,[13],inactive
same,fold change (FC),[14],3
same,fold change (FC),[15],3.05
same,Activity,[16],Active
same,inhibition (INH),[17],>70%
same,Activity,[18],Active
same,inhibition,[19],Active
same,IC50,[20],250 µg/mL
same,IC50,[21],12.5 µg/mL
same,IC50,[22],1.56 µg/mL
same,Activity,[23],Active
same,Activity,[24],Active
same,Activity,[25],inactive
same,Activity,[26],Dose-dependent effect
same,Activity,[27],inactive
same,Activity,[28],inactive
same,Activity,[29],Active
same,Activity,[30],Active
